Series [1] has as its system HeLa. Kind of series: Cytotoxicity against human HeLa cells after 72 hrs by MTT assay. Type of series: functional, cell-based. The essentials: (§1)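 MTT assay in HeLa, HL60 and U937 cancer lines. IC50 in µM is the mean ± SD of three independent experiments. 5-Fluorouracil and paclitaxel served as positive controls.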
Series [2] concerns HL-60. The series can be described thus: Cytotoxicity against human HL60 cells after 72 hrs by MTT assay. Type of series: functional, cell-based. The note with it: HL-60, 72 h. The essentials: as §1
Series [3] relates to U-937. Kind of series: Cytotoxicity against human U937 cells after 72 hrs by MTT assay. Type of series: functional, cell-based. The note with it: U-937, 72 h. The essentials:
as §1
Background: Tetrazolium dyes change colour on reduction, which living cells bring about.

The nature of series [4]: Cytotoxicity against human PBMC cells assessed as cell viability at 5 uM after 12 hrs by MTT assay. The note with it: read-out: Activity. Type of series: cell-based. A digest of the protocol: (§2)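 PBMC from three healthy adult volunteers, seeded at 5 × 10^5 cells/well in 96-well plates; cultured with various doses of test agent for 12, 24, 48 and 72 h; viability read out; n=3, mean ± SD; significance p < 0.05.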

A short description of series [5]: Cytotoxicity against human PBMC cells assessed as cell viability at 5 uM after 24 hrs by MTT assay. Type of series: cell-based. Particulars: read-out: Activity. A digest of the protocol: as §2
Series [6] can be described thus: Cytotoxicity against human PBMC cells assessed as cell viability at 5 uM after 48 hrs by MTT assay. The note with it: read-out: Activity. Type of series: cell-based. A digest of the protocol: as §2
A short description of series [7]: Cytotoxicity against human PBMC cells assessed as cell viability at 5 uM after 72 hrs by MTT assay. Type of series: cell-based. The note with it: read-out: Activity. The essentials:
as §2

In series [8] the test system is HL-60. Kind of series: Induction of autophagy in human HL60 cells assessed as formation of autophagic vacuoles at 0.5 umol/L by MDC staining-based flow cytometry. The note with it: TDE = time-dependent effect. Type of series: functional, cell-based. A digest of the protocol: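 Autophagic vacuoles were labelled with monodansylcadaverine and viewed by fluorescence microscopy. MDC fluorescence intensity was quantified by flow cytometry after 0.5 µmol L-1 treatment.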
In general terms: Flow cytometry measures light scatter and fluorescence of single cells or particles in a stream.

Series [9] deals with HL-60. The series can be described thus: Cell cycle arrest in human HL60 cells assessed as accumulation at sub-G1 phase after 24 hrs by PI-based flow cytometry analysis ( Rvb = 1.73 +/-0.08 %). Type of series: functional. The essentials:
(§3)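 HL60 cells exposed to 0.5 µM for 24, 48 and 72 h alongside untreated controls. Apoptosis was quantified by flow cytometry as the subG1 fraction.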

In series [10] the test system is HL-60. The series can be described thus: Cell cycle arrest in human HL60 cells assessed as accumulation at sub-G1 phase after 48 hrs by PI-based flow cytometry analysis ( Rvb = 1.73 +/-0.08 %). Type of series: functional. The essentials: as §3
Series [11] concerns HL-60. Kind of series: Cell cycle arrest in human HL60 cells assessed as accumulation at sub-G1 phase after 72 hrs by PI-based flow cytometry analysis ( Rvb = 1.73 +/-0.08 %). Type of series: functional. The essentials: as §3
In series [12] the test system is HL-60. Kind of series: Induction of autophagy in human HL60 cells at 0.5 umol/L after 48 hrs by MDC staining based flow cytometry (reference value: 2.27 +/- 0.43 %). Type of series: functional. The essentials: (§4)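 HL60 cells were treated with 0.5 µmol L-1 for 0, 24, 48 or 72 h, stained with MDC, and fluorescence intensity was analysed by flow cytometry.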
In series [13] the test system is HL-60. The series can be described thus: Induction of autophagy in human HL60 cells at 0.5 umol/L after 72 hrs by MDC staining based flow cytometry (reference value: 2.27 +/- 0.43 %). Type of series: functional. The essentials: as §4
Series [14] deals with HL-60. Kind of series: Induction of autophagy in human HL60 cells assessed as increase in beclin 1 level at 0.5 umol/L by Western blot analysis. Type of series: functional, cell-based. The note with it: TDE = time-dependent effect. A digest of the protocol: (§5)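 HL60 cells were treated with 0.5 µmol L-1 over a time course and analysed by Western blot for Beclin-1 and LC3-I to LC3-II conversion, with β-actin as loading control.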
(In general: In western blotting, separated proteins are transferred to a membrane and probed.)

For series [15], the system named is HL-60. Kind of series: Induction of apoptosis in human HL60 cells assessed as chromatin condensation by acridine orange staining-based fluorescence microscopy. Type of series: functional, cell-based. The essentials:
(§6)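 HL60 cells were stained with acridine orange and examined under a fluorescence microscope for chromatin condensation and nuclear fragmentation, with control-medium cells as reference.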

Series [16] relates to HL-60. Kind of series: Induction of apoptosis in human HL60 cells assessed as nuclear fragmentation by acridine orange staining-based fluorescence microscopy. Type of series: functional, cell-based. A digest of the protocol: as §6
Series [17] has as its system HL-60. Kind of series: Induction of apoptosis in human HL60 cells assessed as decrease in number of MDC-positive cells at 0.5 uM after 24 hrs by MDC staining-based fluorescence analysis in presence of 3-MA. Type of series: functional, cell-based. A digest of the protocol: (§7)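 HL60 cells were treated 24 h with 0.5 µM, with or without 1 mM 3-MA added beforehand. MDC-positive (autophagic) ratio and apoptotic ratio were measured by flow cytometry. Mean ± SD, n = 3.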

Series [18] deals with HL-60. Kind of series: Induction of apoptosis in human HL60 cells assessed as decrease in apoptotic ratio at 0.5 uM after 24 hrs by MDC staining-based fluorescence analysis in presence of 3-MA. Type of series: functional, cell-based. A digest of the protocol: as §7
In series [19] the test system is HL-60. The series can be described thus: Cell cycle arrest in human HL60 cells assessed as accumulation at sub-G1 phase by PI-based flow cytometry analysis. The note with it: TDE = time-dependent effect. Type of series: functional. The essentials:
as §3

The test system of series [20] is HL-60. The series can be described thus: Induction of autophagy in human HL60 cells assessed as increase in LC3-II level at 0.5 umol/L by Western blot analysis. Type of series: functional, cell-based. The note with it: TDE = time-dependent effect. A digest of the protocol: as §5
Series [21] concerns PBMC. Kind of series: Cytotoxicity against human PBMC cells assessed as cell viability at 160 uM after 24 to 72 hrs by MTT assay. Type of series: cell-based. The essentials: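 PBMC were taken from three healthy adult volunteers and seeded at 5 × 10^5 cells/well. They were cultured 12, 24, 48 and 72 h across a range of concentrations up to 160 µM, with 5-FU for comparison. Viability is mean ± SD, n=3, compared by p < 0.05.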

The test system of series [22] is HL-60. Kind of series: Induction of apoptosis in human HL60 cells assessed as retraction of cellular process at 0.5 uM after 24 hrs by phase contrast microscopy. Type of series: functional, cell-based. A digest of the protocol: (§8)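 HL60 cells were cultured with 0.5 µM for 24, 48 and 72 h. Morphology was compared with untreated control cells by microscopy.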
For series [23], the system named is HL-60. The series can be described thus: Induction of apoptosis in human HL60 cells assessed as round in cell shape at 0.5 uM after 24 hrs by phase contrast microscopy. Type of series: functional, cell-based. A digest of the protocol: as §8
In series [24] the test system is HL-60. Kind of series: Induction of apoptosis in human HL60 cells assessed as round cell with shrunken nuclei at 0.5 uM after 48 hrs by phase contrast microscopy. Type of series: functional, cell-based. A digest of the protocol: as §8
In series [25] the test system is HL-60. Kind of series: Induction of apoptosis in human HL60 cells assessed as membrane blebbing at 0.5 uM after 48 hrs by phase contrast microscopy. Type of series: functional, cell-based. A digest of the protocol:
as §8

The subject of series [26] is HL-60. Kind of series: Induction of apoptosis in human HL60 cells assessed as fragmentation of nuclei into apoptotic bodies at 0.5 uM after 48 hrs by phase contrast microscopy. Type of series: functional, cell-based. A digest of the protocol: as §8
Series [27] has as its system HL-60. The series can be described thus: Induction of apoptosis in human HL60 cells assessed as non-adherent dead cell at 0.5 uM after 48 hrs by phase contrast microscopy. Type of series: functional, cell-based. The essentials: as §8
Series [28] relates to HL-60. Kind of series: Induction of autophagy in human HL60 cells at 0.5 umol/L after 24 hrs by MDC staining based flow cytometry (reference value: 2.27 +/- 0.43 %). Type of series: functional. The essentials: as §4

Calls of active or inactive are those of the source. The rule behind the calls is not given here.

Take `c1ccc(-c2nc3cc(Oc4ccc5[nH]c(-c6ccccc6)nc5c4)ccc3[nH]2)cc1`: the IC50 in series [1] is 18.4 µM; in series [2], 16.5 µM; in [3] it was 17.1 µM.

In the case of `O=c1[nH]cc(F)c(=O)[nH]1` [FLUOROURACIL], the IC50 turned out to be 0.28 µM in series [1], 0.06 µM in series [2] and 1.07 µM in [3]. Moreover, the viability at 12 h, 5 µM in [4] worked out at 98%. For the same compound, the viability at 24 h, 5 µM in series [5] stood at 94%. For the same compound, the viability at 48 h, 5 µM in series [6] was found to be 87%. Further, in [7], the viability at 72 h, 5 µM was found to be 76%.

With `Fc1ccc(-c2nc3cc(Oc4ccc5[nH]c(-c6ccc(F)cc6)nc5c4)ccc3[nH]2)cc1`, the IC50 in series [1] is 22.8 µM; in [2], 23.2 µM; in series [3] it was 22.6 µM.

For `COc1cc(-c2nc3cc(Oc4ccc5[nH]c(-c6cc(OC)c(OC)c(OC)c6)nc5c4)ccc3[nH]2)cc(OC)c1OC`, the IC50 in series [1] came out at 9.37 µM; in series [2], 7.56 µM; in [3], 6.92 µM.

For `COc1cc(OC)cc(-c2nc3cc(Oc4ccc5[nH]c(-c6cc(OC)cc(OC)c6)nc5c4)ccc3[nH]2)c1`, the IC50 in series [1] amounted to 8.59 µM; in [2], 6.35 µM; in series [3], 7.09 µM.

Turning to `CN1CCN(c2ccc3[nH]c(-c4ccc5[nH]c(-c6ccc(O)cc6)nc5c4)nc3c2)CC1` [HOECHST 33258], the values for the IC50 in [1], in series [2] and in series [3] were 51.3 µM, 32.4 µM and 15.4 µM, respectively.

Regarding `COc1ccc(-c2nc3cc(Oc4ccc5[nH]c(-c6ccc(OC)cc6)nc5c4)ccc3[nH]2)cc1`, the Activity result in series [8] was “tde”; in [9], 13.8%; in [10], 63.02%; in [11] it was 89.61%; in [12], 47.27%; in [13] it was 89.65%. Moreover, the Activity result in series [14] was “tde”; in [19], “tde”; in series [20], “tde”; in series [21], “Non-toxic”; in series [28], 9.79%. In addition, the outcome in [15], in [16], in series [17], in [18], in series [22] and in series [23] was Active. Also, the outcome in [24], in series [25], in series [26] and in series [27] was Active. Further, the half-inhibitory concentration (IC50) came out at 4.96 µM in [1], 0.56 µM in [2] and 0.58 µM in [3]. For the same compound, the viability at 12 h, 5 µM in series [4] came out at 98%. The viability at 24 h, 5 µM in [5] came out at 96%. In series [6], the viability at 48 h, 5 µM came out at 88%. Moreover, the viability at 72 h, 5 µM in series [7] was determined as 79%.

Turning to `Brc1ccc(-c2nc3cc(Oc4ccc5[nH]c(-c6ccc(Br)cc6)nc5c4)ccc3[nH]2)cc1`, the values for the half-inhibitory concentration (IC50) in series [1], in series [2] and in [3] were 20.4 µM, 17.2 µM and 21.7 µM, respectively.

In the case of `CC(=O)O[C@H]1C(=O)[C@@]2(C)[C@H]([C@H](OC(=O)c3ccccc3)[C@]3(O)C[C@H](OC(=O)[C@H](O)[C@@H](NC(=O)c4ccccc4)c4ccccc4)C(C)=C1C3(C)C)[C@]1(OC(C)=O)CO[C@@H]1C[C@@H]2O` [PACLITAXEL], the results for the half-maximal inhibitory concentration (IC50) in series [2] and in series [3] were 0.00282 µM and 0.00337 µM, respectively.

On to `Clc1ccc(-c2nc3cc(Oc4ccc5[nH]c(-c6ccc(Cl)cc6Cl)nc5c4)ccc3[nH]2)c(Cl)c1`, for which the half-inhibitory concentration (IC50) in series [1] was 17.2 µM; in [2], 15.8 µM; in series [3] it was 20.5 µM.

`COc1cc(-c2nc3cc(Oc4ccc5[nH]c(-c6ccc(O)c(OC)c6)nc5c4)ccc3[nH]2)ccc1O`: the half-maximal inhibitory concentration (IC50) in series [1] was found to be 10.6 µM; in [2], 8.17 µM; in [3], 5.6 µM.

As a reminder, the IC50 is the midpoint of a concentration-inhibition curve.
